Measured values: ChEMBL document CHEMBL2021897, “Synthesis and SAR of 1,3-thiazolyl thiophene and pyridine derivatives as potent, orally active and S1P₃-sparing S1P₁ agonists” (Bioorg Med Chem Lett, 2012)
Activity calls are given as the source filed them. No cut-off for these calls is given here.

What was measured:
[1] = target: Sphingosine 1-phosphate receptor 1 (Homo sapiens, UniProt P21453); experiment: Agonist activity at human S1P1 receptor by [S35]GTPgammaS binding assay; assay type: functional
How it was run: (§1)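 GTPγS binding at human S1P1 and S1P3 receptors. EC50 is the mean of two experimental determinations.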

[2] = target: Sphingosine 1-phosphate receptor 3 (Homo sapiens, UniProt Q99500); experiment: Agonist activity at human S1P3 receptor by [S35]GTPgammaS binding assay; assay type: functional; how it was run: as §1
Rattus norvegicus [3] = experiment: Immunosuppressive activity in po dosed LEW rat transplanted with spleen cells of WKAH rat assessed as inhibition of enlargement of draining popliteal lymph node administered qd for 4 days; assay type: functional; conditions: 96 h, read-out: ID50 (the source's name)
How it was run: (§2)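 Spleen cells from WKAH rats were injected into the footpads of LEW rats to induce draining popliteal lymph node enlargement. Dosing was oral, once daily for four days from the day of cell injection (day 0). Lymph node weight was measured on day 4. Values are the mean of five rats; ID50 is derived from at least three doses.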

[4] = Stability of the compound in presence of enterobacteria from rat cecal contents under anaerobic condition at 3 to 30 uM after 24 hrs; assay type: ADME
How it was run: (§3)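 Compound solutions at 3.0 and 30 µM were exposed to anaerobic enterobacterial culture fluid from rat cecal contents or monkey feces, grown in prereduced PYF broth, with broth alone as control. Percent compound remaining was traced at 24 and 48 h.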

[5] = Stability of the compound in presence of enterobacteria from monkey feces contents under anaerobic condition at 3 to 30 uM after 24 hrs; assay type: ADME, tissue-based; how it was run: as §3
[6] = Stability of the compound in presence of enterobacteria from rat cecal contents under anaerobic condition at 3 to 30 uM after 48 hrs; assay type: ADME; how it was run: as §3
[7] = Stability of the compound in presence of enterobacteria from monkey feces contents under anaerobic condition at 3 to 30 uM after 48 hrs; assay type: ADME, tissue-based; how it was run: as §3
Rattus norvegicus [8] = experiment: Drug metabolism in po dosed rat plasma assessed as formation of 4-phenoxy benzoic acid; assay type: ADME, organism-based; conditions: in vivo
Rattus norvegicus [9] = experiment: Immunosuppressive activity in LEW rat transplanted with spleen cells of WKAH rat assessed as inhibition of enlargement of draining popliteal lymph node at 1 mg/kg, po qd for 4 days; assay type: functional; conditions: for inhibition in vivo at 1 mg/kg: 96 h; how it was run: as §2
[10] = target: T1, Peroxisome proliferator-activated receptor alpha (Homo sapiens) (UniProt Q07869); experiment: Agonist activity at PPARalpha; assay type: functional
T1 sequence (whole entry): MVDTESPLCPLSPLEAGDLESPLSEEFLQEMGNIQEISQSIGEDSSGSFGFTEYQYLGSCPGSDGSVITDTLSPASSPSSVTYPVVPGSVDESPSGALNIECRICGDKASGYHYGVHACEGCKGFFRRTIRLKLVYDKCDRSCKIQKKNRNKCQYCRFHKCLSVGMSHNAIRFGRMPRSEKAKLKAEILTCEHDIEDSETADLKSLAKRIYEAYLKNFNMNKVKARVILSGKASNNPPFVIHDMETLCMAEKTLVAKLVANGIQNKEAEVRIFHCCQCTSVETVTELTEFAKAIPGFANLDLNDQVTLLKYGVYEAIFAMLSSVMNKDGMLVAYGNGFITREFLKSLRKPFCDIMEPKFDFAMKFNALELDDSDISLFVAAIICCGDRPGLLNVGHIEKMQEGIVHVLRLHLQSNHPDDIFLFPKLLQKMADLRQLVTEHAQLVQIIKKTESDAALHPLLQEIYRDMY

[11] = Cmax in Lewis rat at 3 mg/kg, po; assay type: ADME, organism-based; parameters: dose 3 mg/kg, route oral; conditions: in vivo
How it was run: (§4)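 Single oral dose in Lewis rats (n = 4) or cynomolgus monkeys (n = 2), with plasma parameters derived. Bioavailability was calculated against iv dosing at 1.0 mg/kg in rats (n = 2) and 0.5 mg/kg in monkeys (n = 2).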

[12] = Tmax in Lewis rat at 3 mg/kg, po; assay type: ADME, organism-based; parameters: dose 3 mg/kg, route oral; conditions: in vivo; how it was run: as §4
[13] = Half life in Lewis rat at 3 mg/kg, po; assay type: ADME, organism-based; parameters: dose 3 mg/kg, route oral; conditions: in vivo; how it was run: as §4
[14] = AUC (0 to infinity) in Lewis rat at 3 mg/kg, po; assay type: ADME, organism-based; parameters: dose 3 mg/kg, route oral, time infinity; conditions: plasma; how it was run: as §4
[15] = Oral bioavailability in Lewis rat at 3 mg/kg; assay type: ADME, organism-based; conditions: in vivo; how it was run: as §4
[16] = Clearance in Lewis rat at 1 mg/kg, iv; assay type: ADME, organism-based; parameters: dose 1 mg/kg, route intravenous; conditions: in vivo
How it was run: (§5)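 Single iv administration to Lewis rats at 1.0 mg/kg (n = 2) or cynomolgus monkeys at 0.5 mg/kg (n = 2), with clearance and volume of distribution derived.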

[17] = Volume of distribution in Lewis rat at 1 mg/kg, iv; assay type: ADME, organism-based; parameters: dose 1 mg/kg, route intravenous; conditions: in vivo; how it was run: as §5
[18] = Cmax in cynomolgus monkey at 1 mg/kg, po; assay type: ADME, organism-based, Macaca fascicularis; parameters: dose 1 mg/kg, route oral; conditions: in vivo; how it was run: as §4
[19] = Tmax in cynomolgus monkey at 1 mg/kg, po; assay type: ADME, organism-based, Macaca fascicularis; parameters: dose 1 mg/kg, route oral; conditions: in vivo; how it was run: as §4
[20] = Half life in cynomolgus monkey at 1 mg/kg, po; assay type: ADME, organism-based, Macaca fascicularis; parameters: dose 1 mg/kg, route oral; conditions: in vivo; how it was run: as §4
[21] = AUC (0 to infinity) in cynomolgus monkey at 1 mg/kg, po; assay type: ADME, organism-based, Macaca fascicularis; parameters: time infinity, dose 1 mg/kg, route oral; conditions: plasma; how it was run: as §4
[22] = Oral bioavailability in cynomolgus monkey at 1 mg/kg; assay type: ADME, organism-based, Macaca fascicularis; conditions: in vivo; how it was run: as §4
[23] = Clearance in cynomolgus monkey at 0.5 mg/kg, iv; assay type: ADME, organism-based, Macaca fascicularis; parameters: dose 0.5 mg/kg, route intravenous; conditions: in vivo; how it was run: as §5
[24] = Volume of distribution in cynomolgus monkey at 0.5 mg/kg, iv; assay type: ADME, organism-based, Macaca fascicularis; parameters: dose 0.5 mg/kg, route intravenous; conditions: in vivo; how it was run: as §5
[25] = Cmax in cynomolgus monkey at 0.5 mg/kg, po; assay type: ADME, organism-based, Macaca fascicularis; parameters: dose 0.5 mg/kg, route oral; conditions: in vivo; how it was run: as §4
[26] = Tmax in cynomolgus monkey at 0.5 mg/kg, po; assay type: ADME, organism-based, Macaca fascicularis; parameters: dose 0.5 mg/kg, route oral; conditions: in vivo; how it was run: as §4
[27] = Half life in cynomolgus monkey at 0.5 mg/kg, po; assay type: ADME, organism-based, Macaca fascicularis; parameters: dose 0.5 mg/kg, route oral; conditions: in vivo; how it was run: as §4
[28] = AUC (0 to infinity) in cynomolgus monkey at 0.5 mg/kg, po; assay type: ADME, organism-based, Macaca fascicularis; parameters: time infinity, dose 0.5 mg/kg, route oral; conditions: plasma; how it was run: as §4
[29] = Oral bioavailability in cynomolgus monkey at 0.5 mg/kg; assay type: ADME, organism-based, Macaca fascicularis; conditions: in vivo; how it was run: as §4
Homo sapiens = species on record: Homo sapiens; experiment: Selectivity ratio of EC50 for human S1P3 receptor to EC50 for human S1P1 receptor

Chain of Sphingosine 1-phosphate receptor 3 (Q99500 whole entry): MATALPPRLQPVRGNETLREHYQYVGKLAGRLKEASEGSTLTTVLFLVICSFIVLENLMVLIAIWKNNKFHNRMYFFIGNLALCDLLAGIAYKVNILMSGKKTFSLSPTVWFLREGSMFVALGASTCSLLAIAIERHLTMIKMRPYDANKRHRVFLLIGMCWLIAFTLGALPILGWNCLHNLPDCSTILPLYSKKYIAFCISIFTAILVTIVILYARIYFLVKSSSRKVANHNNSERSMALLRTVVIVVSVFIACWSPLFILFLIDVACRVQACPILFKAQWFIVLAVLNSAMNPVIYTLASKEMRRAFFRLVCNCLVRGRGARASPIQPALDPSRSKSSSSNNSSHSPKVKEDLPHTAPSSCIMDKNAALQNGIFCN
Chain of Sphingosine 1-phosphate receptor 1 (P21453 whole entry): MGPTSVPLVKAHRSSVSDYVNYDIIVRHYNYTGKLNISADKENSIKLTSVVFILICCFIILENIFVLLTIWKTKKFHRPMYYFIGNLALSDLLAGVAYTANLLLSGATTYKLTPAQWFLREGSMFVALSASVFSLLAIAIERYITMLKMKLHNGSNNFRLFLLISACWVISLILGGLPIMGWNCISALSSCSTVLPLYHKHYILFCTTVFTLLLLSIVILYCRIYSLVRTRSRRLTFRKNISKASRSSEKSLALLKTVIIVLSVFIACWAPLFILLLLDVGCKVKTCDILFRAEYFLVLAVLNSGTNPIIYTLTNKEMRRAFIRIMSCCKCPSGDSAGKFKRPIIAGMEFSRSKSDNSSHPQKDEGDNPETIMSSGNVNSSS

Row | Compound | EC50 [1] [µM] | EC50 [2] [µM] | ED50 (Rattus norvegicus [3]) [mg/kg] | inhibition in vivo at 1 mg/kg (Rattus norvegicus [9]) [%] | further results
1 | CCc1cc(CN2CC(C(=O)O)C2)sc1-c1nnc(-c2ccc(Oc3ccccc3)cc2)o1 | 0.054 | > 20 |  |  | 
2 | CCc1cc(CN2CC(C(=O)O)C2)sc1-c1noc(-c2ccc(Oc3ccccc3)cc2)n1 |  | > 20 | 0.41 |  | Stability [4]: Unstable; Stability [5]: Unstable; Stability [6]: Unstable; Stability [7]: Unstable; Drug metabolism (Rattus norvegicus [8]): Active
3 | CCc1cc(CN2CC(C(=O)O)C2)sc1-c1cc(-c2ccc(Oc3ccccc3)cc2)no1 | 0.015 | > 20 |  |  | inhibition (Rattus norvegicus [9]): inactive
4 | CCc1cc(CN2CC(C(=O)O)C2)sc1-c1ncc(-c2ccc(OC(C)C)cc2)s1 | 0.01 | > 20 |  | 52 | 
5 | CCc1nc(CN2CC(C(=O)O)C2)ccc1-c1ncc(-c2ccc(OC(C)C)c(C)c2)s1 | 0.0055 | > 20 |  | 39 | 
6 | CCc1cc(CN2CC(C(=O)O)C2)sc1-c1nnc(-c2ccc(Oc3ccccc3)cc2)s1 | 0.025 | > 20 |  |  | inhibition (Rattus norvegicus [9]): inactive
7 | CCc1cc(CN2CC(C(=O)O)C2)sc1-c1ncc(-c2ccc(Oc3ccccc3)cc2)o1 | 0.09 | > 20 |  |  | 
8 | CCc1nc(CN2CC(C(=O)O)C2)ccc1-c1cnc(-c2ccc(CC(C)C)c(C)c2)s1 | 0.0041 | > 20 | 0.64 |  | 
9 | CCc1cc(-c2ncc(-c3ccc(CN4CC(C(=O)O)C4)nc3CC)s2)ccc1CC(C)C | 0.0054 | > 20 | 0.74 |  | 
10 | O=C(O)c1ccc(Oc2ccccc2)cc1 |  |  |  |  | Activity [10]: Active
11 | CCc1nc(CN2CC(C(=O)O)C2)ccc1-c1cnc(-c2ccc(OC(C)C)c(C)c2)s1 | 0.0028 | > 20 |  | 17 | 
12 | CCc1cc(CN2CC(C(=O)O)C2)sc1-c1cc(-c2ccc(Oc3ccccc3)cc2)on1 | 0.022 | > 20 |  | 2 | 
13 | CCc1cc(CN2CC(C(=O)O)C2)sc1-c1cnc(-c2ccc(Oc3ccccc3)cc2)s1 | 0.035 | > 20 |  | 25 | 
14 | CCc1cc(CN2CC(C(=O)O)C2)sc1-c1cnc(-c2ccc(Oc3ccccc3)cc2)o1 | 0.3 | > 20 |  |  | 
15 | CCc1cc(-c2cnc(-c3ccc(CN4CC(C(=O)O)C4)nc3CC)s2)ccc1OC(C)C | 0.004 | > 20 | 0.49 |  | clearance [23]: 1.75 mL/min/kg; Vd [24]: 1.46 L/kg; Cmax [25]: 150 ng/mL; Tmax [26]: 5 h; half-life [27]: 16.7 h; AUC(0-inf) [28]: 3730 ng·h/mL; bioavailability [29]: 75.4%
16 | CCc1cc(CN2CC(C(=O)O)C2)sc1-c1ncc(-c2ccc(Oc3ccccc3)cc2)s1 | 0.0045 | > 20 |  | 42 | Ratio EC50 (Homo sapiens): > 4400
17 | CCc1cc(CN2CC(C(=O)O)C2)sc1-c1ncc(-c2ccc(OC(C)C)c(C(C)C)c2)s1 | 0.0013 | > 20 | 0.53 |  | 

More lines, main results first:

Row | EC50 [1] [µM] | EC50 [2] [µM] | Compound | ED50 (Rattus norvegicus [3]) [mg/kg] | inhibition in vivo at 1 mg/kg (Rattus norvegicus [9]) [%] | further results
18 | 0.006 | > 20 | CCc1cc(CN2CC(C(=O)O)C2)sc1-c1ncc(-c2ccc(O[C@@H](C)CC)c(C)c2)s1 | 0.32 |  | 
19 | 0.011 | > 20 | CCc1cc(CN2CC(C(=O)O)C2)sc1-c1cnc(-c2ccc(OC(C)C)c(C)c2)s1 | 0.19 |  | 
20 | 0.0011 | 0.4 | CCCc1cc(-c2cnc(-c3sc(CN4CC(C(=O)O)C4)cc3CC)s2)ccc1OC(C)C |  | 73 | 
21 | 0.008 | > 20 | CCc1cc(CN2CC(C(=O)O)C2)sc1-c1ncc(-c2ccc(O[C@H](C)CC)c(C)c2)s1 |  | 27 | 
22 | 0.0034 | > 20 | CCc1cc(CN2CC(C(=O)O)C2)sc1-c1ncc(-c2ccc(OC(C)C)c(C)c2)s1 | 0.07 |  | Cmax [11]: 340 ng/mL; Tmax [12]: 5 h; half-life [13]: 11.5 h; AUC(0-inf) [14]: 5140 ng·h/mL; bioavailability [15]: 70.6%; clearance [16]: 6.72 mL/min/kg; Vd [17]: 5.37 L/kg; Cmax [18]: 630 ng/mL; Tmax [19]: 4 h; half-life [20]: 7.2 h; AUC(0-inf) [21]: 8690 ng·h/mL; bioavailability [22]: > 90%; clearance [23]: 2 mL/min/kg; Vd [24]: 0.89 L/kg; Stability [4]: Stable; Stability [5]: Stable; Stability [6]: Stable; Stability [7]: Stable
23 | 0.0034 | > 20 | CCc1cc(-c2cnc(-c3sc(CN4CC(C(=O)O)C4)cc3CC)s2)ccc1OC(C)C | 0.16 |  | 
24 | 0.0035 | > 20 | CCc1cc(CN2CC(C(=O)O)C2)sc1-c1ncc(-c2ccc(C(C)C)c(C)c2)s1 | 1.07 |  | 
25 | 0.0058 | > 20 | CCc1cc(CN2CC(C(=O)O)C2)sc1-c1ncc(-c2ccc(OC(C)C)c(F)c2)s1 | 0.48 |  | 
26 | 0.0032 | > 20 | CCc1cc(CN2CC(C(=O)O)C2)sc1-c1ncc(-c2ccc(OC(C)C)c(Cl)c2)s1 |  | 54 | 
